{
  "source": "ChEMBL document CHEMBL1148541",
  "about": "“Biological evaluation of 1-alkyl-3-phenylthioureas as orally active HDL-elevating agents” (Bioorg Med Chem Lett, 2006)",
  "type_in_all_cases": "functional",
  "key": {"[1]": {"species_on_record": "Rattus norvegicus", "test": "Increase in liver enzyme Aspartate aminotransferase", "parameters": "concentration or dose not given beside the values"}, "[2]": {"system": "Rattus norvegicus", "test": "Increase of HDL level in cholesterol-fed male rats by FPLC method at 73 mg/kg/day relative to control", "in_short": "(§1)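 Groups of six male Sprague–Dawley rats on a cholesterol diet received drug in the diet, ad libitum, for 8 days. Serum lipoproteins separated by FPLC, adapted for robotic automation, and cholesterol quantitated enzymatically by colorimetry. HDL given as % change versus untreated controls, with significance set at p < 0.05.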"}, "[3]": {"system": "Rattus norvegicus", "test": "Triglyceride level in cholesterol-fed male rats at 73 mg/kg/day relative to control", "in_short": "(§2)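 Male Sprague–Dawley rats on a cholesterol diet, in groups of six, received the compound in the diet ad libitum for 8 days. Serum triglycerides are expressed as % change relative to untreated controls, with significance at p < 0.05 versus controls.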"}, "[4]": {"system": "Rattus norvegicus", "test": "Increase of HDL level in cholesterol-fed male rats by ultracentrifugation method at 73 mg/kg/day relative to control", "in_short": "(§3)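 Compound given in the diet, ad libitum, to groups of six male Sprague–Dawley rats on a cholesterol diet for 8 days. Serum lipoproteins were separated by classical ultracentrifugation, and HDL cholesterol was quantitated by an enzymatic colorimetric method. Results are reported as % change relative to untreated controls, with significance at p < 0.05 versus controls.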"}, "[5]": {"system": "Rattus norvegicus", "test": "Increase of Apolipoprotein A-I level in cholesterol-fed male rats at 73 mg/kg/day relative to control", "in_short": "(§4)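 Drug mixed into diet, fed ad libitum for 8 days to groups of six male Sprague–Dawley rats on a cholesterol diet. Serum Apo A-I measured by SDS–polyacrylamide gel electrophoresis or by rat competition ELISA. Reported as % change versus untreated controls, with significance set at p < 0.05.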"}, "[6]": {"system": "Rattus norvegicus", "test": "Weight gain in cholesterol-fed male rats at 73 mg/kg/day relative to control", "in_short": "(§5)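 Groups of six male Sprague–Dawley rats on a cholesterol diet received the compound in the diet, ad libitum, over 8 days. Body weight gain is reported as % change relative to untreated controls.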"}, "[7]": {"system": "Rattus norvegicus", "test": "Increase of total cholesterol level in cholesterol-fed male rats at 73 mg/kg/day relative to control", "in_short": "(§6)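 Dietary (ad libitum) dosing of groups of six male Sprague–Dawley rats on a cholesterol diet for 8 days. Serum total cholesterol was quantitated enzymatically by a colorimetric method and expressed as % change relative to untreated controls, with significance at p < 0.05.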"}, "[8]": {"species_on_record": "Rattus norvegicus", "test": "Increase in liver enzyme Alanine aminotransferase"}, "[9]": {"system": "Rattus norvegicus", "test": "Increase of HDL level in cholesterol-fed male rats by FPLC method at 81 mg/kg/day relative to control", "in_short": "as §1"}, "[10]": {"system": "Rattus norvegicus", "test": "Triglyceride level in cholesterol-fed male rats at 81 mg/kg/day relative to control", "in_short": "as §2"}, "[11]": {"system": "Rattus norvegicus", "test": "Increase of total cholesterol level in cholesterol-fed male rats at 81 mg/kg/day relative to control", "in_short": "as §6"}, "[12]": {"system": "Rattus norvegicus", "test": "Increase of Apolipoprotein A-I level in cholesterol-fed male rats at 81 mg/kg/day relative to control", "in_short": "as §4"}, "[13]": {"system": "Rattus norvegicus", "test": "Weight gain in cholesterol-fed male rats at 81 mg/kg/day relative to control", "in_short": "as §5"}, "[14]": {"system": "Rattus norvegicus", "test": "Increase of HDL level in cholesterol-fed male rats by ultracentrifugation method at 81 mg/kg/day relative to control", "in_short": "as §3"}, "[15]": {"system": "Rattus norvegicus", "test": "Increase of HDL level in cholesterol-fed male rats by FPLC method at 88 mg/kg/day relative to control", "in_short": "as §1"}, "[16]": {"system": "Rattus norvegicus", "test": "Increase of total cholesterol level in cholesterol-fed male rats at 88 mg/kg/day relative to control", "in_short": "as §6"}, "[17]": {"system": "Rattus norvegicus", "test": "Triglyceride level in cholesterol-fed male rats at 88 mg/kg/day relative to control", "in_short": "as §2"}, "[18]": {"system": "Rattus norvegicus", "test": "Increase of HDL level in cholesterol-fed male rats by ultracentrifugation method at 88 mg/kg/day relative to control", "in_short": "as §3"}, "[19]": {"system": "Rattus norvegicus", "test": "Weight gain in cholesterol-fed male rats at 88 mg/kg/day relative to control", "in_short": "as §5"}, "[20]": {"system": "Rattus norvegicus", "test": "Increase of Apolipoprotein A-I level in cholesterol-fed male rats at 88 mg/kg/day relative to control", "in_short": "as §4"}, "[21]": {"system": "Rattus norvegicus", "test": "Triglyceride level in cholesterol-fed male rats at 70 mg/kg/day relative to control", "in_short": "as §2"}, "[22]": {"system": "Rattus norvegicus", "test": "Increase of total cholesterol level in cholesterol-fed male rats at 70 mg/kg/day relative to control", "in_short": "as §6"}, "[23]": {"system": "Rattus norvegicus", "test": "Increase of Apolipoprotein A-I level in cholesterol-fed male rats at 70 mg/kg/day relative to control", "in_short": "as §4"}, "[24]": {"system": "Rattus norvegicus", "test": "Increase of HDL level in cholesterol-fed male rats by ultracentrifugation method at 70 mg/kg/day relative to control", "in_short": "(§7)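 Cholesterol-fed male Sprague–Dawley rats, six per group, given drug in the diet ad libitum for 8 days. Serum lipoproteins separated by classical ultracentrifugation and HDL cholesterol measured by an enzymatic colorimetric method. Expressed as % change versus untreated controls, with significance set at p < 0.05.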"}, "[25]": {"system": "Rattus norvegicus", "test": "Increase of HDL level in cholesterol-fed male rats by FPLC method at 70 mg/kg/day relative to control", "in_short": "as §1"}, "[26]": {"system": "Rattus norvegicus", "test": "Weight gain in cholesterol-fed male rats at 70 mg/kg/day relative to control", "in_short": "as §5"}, "[27]": {"system": "Rattus norvegicus", "test": "Increase of total cholesterol level in cholesterol-fed male rats at 71 mg/kg/day relative to control", "in_short": "as §6"}, "[28]": {"system": "Rattus norvegicus", "test": "Increase of HDL level in cholesterol-fed male rats by FPLC method at 71 mg/kg/day relative to control", "in_short": "as §1"}, "[29]": {"system": "Rattus norvegicus", "test": "Triglyceride level in cholesterol-fed male rats at 71 mg/kg/day relative to control", "in_short": "as §2"}, "[30]": {"system": "Rattus norvegicus", "test": "Weight gain in cholesterol-fed male rats at 71 mg/kg/day relative to control", "in_short": "as §5"}, "[31]": {"system": "Rattus norvegicus", "test": "Increase of HDL level in cholesterol-fed male rats by ultracentrifugation method at 71 mg/kg/day relative to control", "in_short": "as §7"}, "[32]": {"system": "Rattus norvegicus", "test": "Increase of HDL level in cholesterol-fed male rats by ultracentrifugation method at 82 mg/kg/day relative to control", "in_short": "as §3"}, "[33]": {"system": "Rattus norvegicus", "test": "Triglyceride level in cholesterol-fed male rats at 82 mg/kg/day relative to control", "in_short": "as §2"}, "[34]": {"system": "Rattus norvegicus", "test": "Weight gain in cholesterol-fed male rats at 82 mg/kg/day relative to control", "in_short": "as §5"}, "[35]": {"system": "Rattus norvegicus", "test": "Increase of total cholesterol level in cholesterol-fed male rats at 82 mg/kg/day relative to control", "in_short": "as §6"}, "[36]": {"system": "Rattus norvegicus", "test": "Increase of HDL level in cholesterol-fed male rats by FPLC method at 82 mg/kg/day relative to control", "in_short": "as §1"}, "[37]": {"system": "Rattus norvegicus", "test": "Increase of Apolipoprotein A-I level in cholesterol-fed male rats at 82 mg/kg/day relative to control", "in_short": "as §4"}},
  "data": [
    {"compound": "CC/N=C(\\S)Nc1cc(Cl)ccc1C", "values": [
      {"measurement": "Activity", "setting": "[1]", "value": 162, "unit": "%"},
      {"measurement": "Activity", "setting": "[2]", "value": 215, "unit": "%"},
      {"measurement": "Activity", "setting": "[3]", "value": -64, "unit": "%"},
      {"measurement": "Activity", "setting": "[4]", "value": 110, "unit": "%"},
      {"measurement": "Activity", "setting": "[5]", "value": 27, "unit": "%"},
      {"measurement": "Activity", "setting": "[6]", "value": -107, "unit": "%"},
      {"measurement": "Activity", "setting": "[7]", "value": 32, "unit": "%"},
      {"measurement": "Activity", "setting": "[8]", "value": 81, "unit": "%"}
    ]},
    {"compound": "CCC(C)(C)/N=C(\\S)Nc1cc(Cl)ccc1C", "values": [
      {"measurement": "Activity", "setting": "[9]", "value": 39, "unit": "%"},
      {"measurement": "Activity", "setting": "[10]", "value": -14, "unit": "%"},
      {"measurement": "Activity", "setting": "[11]", "value": -10, "unit": "%"},
      {"measurement": "Activity", "setting": "[12]", "value": 64, "unit": "%"},
      {"measurement": "Activity", "setting": "[13]", "value": 15, "unit": "%"},
      {"measurement": "Activity", "setting": "[14]", "value": 55, "unit": "%"}
    ]},
    {"compound": "Cc1ccc(Cl)cc1/N=C(\\S)NCC(C)(C)C", "values": [
      {"measurement": "Activity", "setting": "[1]", "value": 49, "unit": "%"},
      {"measurement": "Activity", "setting": "[15]", "value": 196, "unit": "%"},
      {"measurement": "Activity", "setting": "[16]", "value": 3, "unit": "%"},
      {"measurement": "Activity", "setting": "[17]", "value": -66, "unit": "%"},
      {"measurement": "Activity", "setting": "[18]", "value": 122, "unit": "%"},
      {"measurement": "Activity", "setting": "[19]", "value": 7, "unit": "%"},
      {"measurement": "Activity", "setting": "[8]", "value": 111, "unit": "%"},
      {"measurement": "Activity", "setting": "[20]", "value": 89, "unit": "%"}
    ]},
    {"compound": "CCC/N=C(\\S)Nc1cc(Cl)ccc1CC", "values": [
      {"measurement": "Activity", "setting": "[21]", "value": -61, "unit": "%"},
      {"measurement": "Activity", "setting": "[22]", "value": 28, "unit": "%"},
      {"measurement": "Activity", "setting": "[23]", "value": 43, "unit": "%"},
      {"measurement": "Activity", "setting": "[24]", "value": 101, "unit": "%"},
      {"measurement": "Activity", "setting": "[25]", "value": 369, "unit": "%"},
      {"measurement": "Activity", "setting": "[26]", "value": -33, "unit": "%"}
    ]},
    {"compound": "CCC/N=C(\\S)Nc1cc(C)ccc1OC", "values": [
      {"measurement": "Activity", "setting": "[27]", "value": 71, "unit": "%"},
      {"measurement": "Activity", "setting": "[28]", "value": 63, "unit": "%"},
      {"measurement": "Activity", "setting": "[29]", "value": -38, "unit": "%"},
      {"measurement": "Activity", "setting": "[30]", "value": -16, "unit": "%"},
      {"measurement": "Activity", "setting": "[31]", "value": 84, "unit": "%"}
    ]},
    {"compound": "Cc1ccc(Cl)cc1N/C(S)=N/C(C)C(C)(C)C", "note": "(centres undefined)", "values": [
      {"measurement": "Activity", "setting": "[32]", "value": 93, "unit": "%"},
      {"measurement": "Activity", "setting": "[33]", "value": -35, "unit": "%"},
      {"measurement": "Activity", "setting": "[34]", "value": -24, "unit": "%"},
      {"measurement": "Activity", "setting": "[35]", "value": 15, "unit": "%"},
      {"measurement": "Activity", "setting": "[36]", "value": 109, "unit": "%"},
      {"measurement": "Activity", "setting": "[37]", "value": 34, "unit": "%"}
    ]}
  ]
}
